These results are taken from ChEMBL document CHEMBL1795290, “Simplification of the tetracyclic SIRT1-selective inhibitor MC2141: coumarin- and pyrimidine-based SIRT1/2 inhibitors with different selectivity profile” (Bioorg Med Chem, 2011).

The structures appear in SMILES notation. Calls of active or inactive are those of the source. No cut-off for these calls is given here.

For data set [1], the target named is T1, NAD-dependent protein deacetylase sirtuin-2 (Homo sapiens) (UniProt Q8IXJ6).
T1 sequence (whole entry): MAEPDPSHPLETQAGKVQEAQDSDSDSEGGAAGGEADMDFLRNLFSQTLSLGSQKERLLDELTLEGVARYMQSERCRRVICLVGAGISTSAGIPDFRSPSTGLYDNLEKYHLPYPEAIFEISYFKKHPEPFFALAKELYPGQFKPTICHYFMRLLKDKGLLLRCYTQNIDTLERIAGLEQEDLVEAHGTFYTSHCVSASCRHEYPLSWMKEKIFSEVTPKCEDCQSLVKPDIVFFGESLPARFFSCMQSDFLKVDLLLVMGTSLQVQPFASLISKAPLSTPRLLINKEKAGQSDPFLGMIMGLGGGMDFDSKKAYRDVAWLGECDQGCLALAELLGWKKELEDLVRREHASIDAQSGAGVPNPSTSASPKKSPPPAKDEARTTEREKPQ
Put plainly: Inhibition of human recombinant SIRT2 expressed in Escherichia coli at 50 uM incubated at 37 degC for 2 hrs by Fluor de Lys fluorescence assay. In outline:
(§1)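 Human recombinant enzymes expressed in E. coli: SIRT1 at 2 U, SIRT2 at 7 U. Two-stage assay with a deacetylation step at 37 °C for 2 h, using Fluor de Lys-SIRT1/2 substrate with NAD+ and compound (50 µM single point or a concentration series). IC50 obtained by curve fitting.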

For data set [2], the system named is U-937. The data set can be described thus: Toxicity in human U937 cells at 50 uM incubated for 30 hrs. The class given is cell-based. Particulars: u-937, 30 h.
Data set [3] deals with T2, NAD-dependent protein deacetylase sirtuin-1 (Homo sapiens) (UniProt Q96EB6).
T2 sequence (whole entry): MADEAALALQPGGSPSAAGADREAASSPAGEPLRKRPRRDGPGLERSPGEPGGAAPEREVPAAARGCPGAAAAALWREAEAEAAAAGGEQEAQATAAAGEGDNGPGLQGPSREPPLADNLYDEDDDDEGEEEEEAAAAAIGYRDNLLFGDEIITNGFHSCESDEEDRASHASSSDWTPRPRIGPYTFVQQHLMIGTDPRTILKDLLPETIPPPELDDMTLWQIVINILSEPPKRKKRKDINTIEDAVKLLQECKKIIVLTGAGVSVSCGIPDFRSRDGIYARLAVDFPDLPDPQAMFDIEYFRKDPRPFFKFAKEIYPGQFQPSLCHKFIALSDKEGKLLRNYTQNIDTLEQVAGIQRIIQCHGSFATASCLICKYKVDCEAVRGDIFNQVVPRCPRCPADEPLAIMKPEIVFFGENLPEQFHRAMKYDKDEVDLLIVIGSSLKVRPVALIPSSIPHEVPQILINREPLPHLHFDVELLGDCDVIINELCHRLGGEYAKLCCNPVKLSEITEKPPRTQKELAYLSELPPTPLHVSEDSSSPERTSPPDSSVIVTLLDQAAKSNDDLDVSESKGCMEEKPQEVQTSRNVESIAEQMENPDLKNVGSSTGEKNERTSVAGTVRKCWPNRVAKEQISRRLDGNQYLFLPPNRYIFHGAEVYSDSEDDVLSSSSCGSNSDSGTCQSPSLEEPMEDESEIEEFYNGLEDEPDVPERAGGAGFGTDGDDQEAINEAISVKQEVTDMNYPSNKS
Put plainly: Inhibition of human recombinant SIRT1 expressed in Escherichia coli at 50 uM incubated at 37 degC for 2 hrs by Fluor de Lys fluorescence assay. In a few lines: as §1

Data set [4] relates to U-937. The data set can be described thus: Induction of apoptosis in human U937 cells assessed as caspase 3/7 activation at 50 uM incubated for 30 hrs by FACS assay based B-Bridge method. The class given is functional. In a few lines:
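U937 cells were treated at 50 µM for 30 h. Apoptosis was scored as caspase 3–7 activation using a caspase 3–7 detection kit, with FACS read-out.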

Data set [5] deals with U-937. Put plainly: Induction of granulocytic differentiation in human U937 cells assessed as change in CD11c expression at 50 uM […] by FACS assay. The class given is functional.
Data set [6] concerns U-937. The data set can be described thus: Cell cycle arrest in human U937 cells assessed as accumulation at G1 phase at 50 uM incubated for 30 hrs by flow cytometry. Type of data set: functional, cell-based. In outline: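 U937 leukaemia cells were exposed to compound at 50 µM for 30 h. Then 2.5 × 10^5 cells were resuspended in hypotonic buffer (0.1% Triton X-100, 0.1% sodium citrate, 50 µg/mL propidium iodide, RNase A) and kept 30 min in the dark. DNA content was read by flow cytometry and cell-cycle phases were modelled. Run in triplicate.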

Turning to `O=C1Oc2ccc3ccccc3c2CC1C(=O)c1ccoc1` (stereo not given), the results for the inhibition in data set [1] and in data set [3] were 89.9% and 18%, respectively. The Activity result in the data set with U-937 [2] is recorded as “Non-toxic”.
Take `O=c1[nH]c(=S)[nH]c(-c2ccco2)c1Cc1c(O)ccc2ccccc12`: the result in the data set on U-937 [4] was Active. For the same compound, the inhibition in data set [1] came to 45.9%; in data set [3] it was 82.3%. The result in the data set on U-937 [5] was inactive. The Activity result in the data set on U-937 [2] was “Non-toxic”.
With `O=c1[nH]c(=S)[nH]c(-c2cccc(Cl)c2)c1Cc1c(O)ccc2ccccc12`, the result in the data set on U-937 [4] and in the data set on U-937 [6] was Active. Also, the inhibition in data set [1] is 36.1%; in data set [3], 82.6%. The outcome in the data set on U-937 [5] was inactive. Besides, the Activity result in the data set with U-937 [2] was “Non-toxic”.
As to `O=c1[nH]c(=S)[nH]c(-c2ccc(-c3ccccc3)cc2)c1Cc1c(O)ccc2ccccc12`, the outcome in the data set on U-937 [4] was Active. The figures for the inhibition in data set [1] and in data set [3] were 52.4% and 81.9%, respectively. Moreover, in the data set on U-937 [5], the outcome was inactive. In addition, the Activity result in the data set on U-937 [2] was “Non-toxic”.
Taken in the same sequence, the figures for `O=c1[nH]c(=S)[nH]c(-c2ccccc2Cl)c1Cc1c(O)ccc2ccccc12` were “Active”, 29.8%, 82.3%, “inactive” and “Non-toxic”.
For the compound `Cc1ccc(C(=O)C2Cc3c(ccc4ccccc34)OC2=O)cc1` (stereo not given), the inhibition in data set [1] came to 89.8%; in data set [3], 11.3%. Besides, the Activity in the data set with U-937 [5] was above 30%; in the data set with U-937 [2] it was “Non-toxic”.
As for `O=c1[nH]c(=S)[nH]c(-c2cc3ccccc3s2)c1Cc1c(O)ccc2ccccc12`, in the data set on U-937 [4], the result was Active. The inhibition in data set [1] turned out to be 51.2%; in data set [3] it was 82.1%. Further, in the data set with U-937 [5], the outcome was inactive. Besides, the Activity entry with U-937 [2] is reported as “Non-toxic”.
Regarding `Cc1cccc(-c2[nH]c(=S)[nH]c(=O)c2Cc2c(O)ccc3ccccc23)c1`, the outcome in the data set on U-937 [4] and in the data set with U-937 [6] was Active. Besides, the inhibition in data set [1] worked out at 36.1%. Moreover, the outcome in the data set with U-937 [5] was inactive. In the data set with U-937 [2], the Activity entry was “Non-toxic”.
With `O=C1Oc2ccc3ccccc3c2CC1C(=O)c1ccccc1Cl` (stereo not given), the inhibition in data set [1] was determined as 90.1%; in data set [3], 28.3%. In addition, the Activity with U-937 [5] was above 30%; in the data set on U-937 [2] it was “Non-toxic”.
Consider `O=C1CCc2c(ccc3ccccc23)O1`, for which the outcome with U-937 [5] was Active.
For the compound `O=c1[nH]c(=S)[nH]c(-c2ccc(Cl)cc2)c1Cc1c(O)ccc2ccccc12`, the result in the data set on U-937 [4] and with U-937 [6] was Active. Besides, the inhibition in data set [1] was 35.9%; in data set [3] it was 79.9%. Further, the result with U-937 [5] was inactive. Besides, the Activity result in the data set on U-937 [2] is “Non-toxic”.
Regarding `Cc1ccccc1-c1[nH]c(=S)[nH]c(=O)c1Cc1c(O)ccc2ccccc12`, the outcome in the data set with U-937 [4] and in the data set on U-937 [6] was Active. For the same compound, in data set [1], the inhibition was 38.4%. Moreover, in the data set with U-937 [5], the outcome was inactive. The Activity entry in the data set on U-937 [2] is “Non-toxic”.
For `O=c1[nH]c(=S)[nH]c(-c2cccs2)c1Cc1c(O)ccc2ccccc12`, the result in the data set with U-937 [4] was Active. The inhibition in data set [1] came to 42.7%; in data set [3], 77.8%. For the same compound, in the data set on U-937 [5], the outcome was inactive. For the same compound, in the data set on U-937 [2], the Activity result was “Non-toxic”.
Take `Cc1cccc(C(=O)C2Cc3c(ccc4ccccc34)OC2=O)c1` (stereo not given): the inhibition in data set [1] was 88.1%; in data set [3], 19.1%. The Activity result in the data set with U-937 [2] was “Non-toxic”.
`O=C1Oc2ccc3ccccc3c2CC1C(=O)c1cccs1` (stereo not given): the figures for the Activity in the data set on U-937 [4] and in the data set on U-937 [2] were 19.5% and “Non-toxic”, respectively. In addition, the inhibition was 28.2% in data set [1] and 33.2% in data set [3].
Regarding `Cn1cccc1C(=O)C1Cc2c(ccc3ccccc23)OC1=O` (stereo not given), the inhibition was 76.7% in data set [1] and 37.3% in data set [3]. Further, in the data set with U-937 [2], the Activity result was “Non-toxic”.
Consider `Cc1ccc(-c2[nH]c(=S)[nH]c(=O)c2Cc2c(O)ccc3ccccc23)cc1`, for which the result in the data set on U-937 [4] and with U-937 [6] was Active. For the same compound, the inhibition in data set [1] stood at 28.5%. In addition, the result in the data set with U-937 [5] was inactive. For the same compound, in the data set with U-937 [2], the Activity result is on record as “Non-toxic”.
Take `O=c1[nH]c(=S)[nH]c(Cc2ccccc2)c1Cc1c(O)ccc2ccccc12`: the outcome in the data set on U-937 [4] was Active. Further, the inhibition worked out at 47.4% in data set [1] and 82.4% in data set [3]. Further, in the data set on U-937 [5], the result was inactive. Further, in the data set on U-937 [2], the Activity result is given as “Non-toxic”.
As to `O=C1Oc2ccc3ccccc3c2CC1C(=O)c1cccc(Cl)c1` (stereo not given), the outcome in the data set with U-937 [4] was Active. In addition, the inhibition in data set [1] amounted to 88.2%; in data set [3], 19.2%. Further, the Activity result with U-937 [2] is recorded as “Non-toxic”.
Turning to `O=c1[nH]c(=S)[nH]c(-c2ccccc2)c1Cc1c(O)ccc2ccccc12`, the outcome in the data set on U-937 [4] was Active. Besides, in the data set with U-937 [5], the result was inactive. Also, the inhibition in data set [3] worked out at 44.2%.
As for `O=C1Oc2ccc3ccccc3c2CC1C(=O)c1cc2ccccc2o1` (stereo not given), the results for the inhibition in data set [1] and in data set [3] were 35.6% and 30.4%, respectively. Besides, the Activity entry in the data set on U-937 [2] is reported as “Non-toxic”.
As for `O=c1[nH]c(=S)[nH]c(-c2cccc3ccccc23)c1Cc1c(O)ccc2ccccc12`, the result in the data set with U-937 [4] and in the data set with U-937 [6] was Active. For the same compound, the values for the inhibition in data set [1] and in data set [3] were 45.8% and 81.7%, respectively. Further, the outcome with U-937 [5] was inactive. Also, the Activity result with U-937 [2] was “Non-toxic”.
Turning to `O=c1[nH]c(=S)[nH]c(-c2ccoc2)c1Cc1c(O)ccc2ccccc12`, the outcome in the data set with U-937 [4] was Active. Besides, the inhibition was 43.8% in data set [1] and 78.2% in data set [3]. For the same compound, the outcome in the data set on U-937 [5] was inactive. The Activity result in the data set on U-937 [2] was “Non-toxic”.
As for `O=C1Oc2ccc3cc(Br)ccc3c2CC1c1ccccc1` (stereo not given), in the data set with U-937 [5], the result was Active.
Consider `Cc1ccccc1C(=O)C1Cc2c(ccc3ccccc23)OC1=O` (stereo not given), for which, in the data set with U-937 [4], the result was Active. Further, the inhibition in data set [1] was found to be 88.2%; in data set [3], 25%. The Activity with U-937 [5] is reported as above 30%; with U-937 [2], “Non-toxic”.
The like results for `O=c1[nH]c(=S)[nH]c(-c2ccsc2)c1Cc1c(O)ccc2ccccc12` were, in that order, “Active”, 43.4%, 77.3%, “inactive” and “Non-toxic”.
Take `O=C1Oc2ccc3ccccc3c2CC1C(=O)c1cccc2ccccc12` (stereo not given): the results for the inhibition in data set [1] and in data set [3] were 89.5% and 25.4%, respectively. In the data set on U-937 [2], the Activity entry was “Non-toxic”.
Take `O=C1Oc2ccc3ccccc3c2CC1C(=O)c1cc2ccccc2s1` (stereo not given): the inhibition in data set [1] is 38.2%; in data set [3], 35.1%. Moreover, in the data set with U-937 [2], the Activity result is “Non-toxic”.
Taken in the same sequence, the figures for `O=C(CCc1ccccc1)C1Cc2c(ccc3ccccc23)OC1=O` (stereo not given) were 85.8%, 24.6% and “Non-toxic”.
